Results from ChEMBL document CHEMBL1817592, “Triazoles as γ-secretase modulators” (Bioorg Med Chem Lett, 2011).

Legend:
Type in all cases: ADME, organism-based
[1] = Plasma clearance in Sprague-Dawley rat at 1 mg/kg, iv and 2 mg/kg, po
In short: (§1)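 SD rat pharmacokinetics: 1 mg/kg iv and 2 mg/kg po. Plasma clearance and Vd were determined. Half-life came from the iv arm.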

[2] = Volume of distribution at steady state in Sprague-Dawley rat at 1 mg/kg, iv and 2 mg/kg, po; settings: in vivo, read-out: Vdss; in short: as §1
[3] = Half life in Sprague-Dawley rat at 1 mg/kg, iv; design: dose 1 mg/kg, route intravenous; settings: in vivo; in short: as §1
[4] = Oral bioavailability in Sprague-Dawley rat at 2 mg/kg; settings: in vivo; in short: as §1
Rattus norvegicus = experiment: Dose normalized AUC (0 to 24 hrs) in Sprague-Dawley rat at 2 mg/kg, po; design: dose 2 mg/kg, route oral; settings: in vivo
In short: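 Sprague–Dawley rats dosed orally at 2 mg/kg, alongside a separate 1 mg/kg iv arm. Plasma exposure was followed over 0–24 h after the oral dose. AUC was normalized to dose and expressed as μM h kg/mg.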

[5] = Plasma concentration in Sprague-Dawley rat at 100 mg/kg, po after 6 hrs; design: dose 100 mg/kg, route oral
In short: (§2)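 SD rats given a single 100 mg/kg oral dose, n=5. Plasma and whole brain were taken 6 h later. Drug concentrations were measured in both, the brain-to-plasma ratio was derived from them, and whole-brain Aβ42 was reported as percent change.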

[6] = Drug level in Sprague-Dawley rat brain at 100 mg/kg, po after 6 hrs; design: dose 100 mg/kg, route oral; settings: read-out: Drug uptake; in short: as §2
[7] = Ratio of drug level in brain to plasma in Sprague-Dawley rat at 100 mg/kg, po after 6 hrs; design: dose 100 mg/kg, route oral; settings: read-out: BPR; in short: as §2
[8] = Plasma concentration in Sprague-Dawley rat at 60 mg/kg, po after 6 hrs; design: dose 60 mg/kg, route oral
In short: (§3)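 Single 60 mg/kg oral dose in SD rats. Plasma and brain drug exposure and central Aβ42 were assessed 6 h post-dose.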

[9] = Drug level in Sprague-Dawley rat brain at 60 mg/kg, po after 6 hrs; design: dose 60 mg/kg, route oral; settings: read-out: Drug uptake; in short: as §3

## COc1cc(-c2cn(Cc3ccc(C(C)(C)C)cc3)nn2)ccc1-n1cnc(C)c1
[1]
  clearance: 24 mL/min/kg
[2]
  Vd: 7.1 L/kg
[3]
  half-life: 7.7 h
[4]
  bioavailability: 41%
Rattus norvegicus
  AUC/dose: 1.4 µM·kg·h/mg
[5]
  concentration at 6 h: 47 µM
[6]
  concentration at 6 h: 56 µM
[7]
  Kp at 6 h: 1.2

## COc1cc(-c2cn(Cc3ccc(-c4nc5ccccc5o4)cc3)nn2)ccc1-n1cnc(C)c1
[1]
  clearance: 13.7 mL/min/kg
[2]
  Vd: 2.8 L/kg
[3]
  half-life: 5.4 h
[4]
  bioavailability: 49%
Rattus norvegicus
  AUC/dose: 2.6 µM·kg·h/mg
[8]
  concentration at 6 h: 40 µM
[9]
  concentration at 6 h: 9.4 µM
